Screens from PubChem BioAssay.
Shown are actives, neighbours in structure and some others; about 6.4% of the full set was active somewhere.
HIV Rev-RRE inh – inhibitors of HIV-1 Rev-RRE RNA interaction. P05866. Rev peptide-RRE RNA binding, FRET. inhibition, % at 8 µM. actives 0.79% (n = 97,000). AID 704;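 active means inhibition above the screen-wide mean plus 3 SD, cut at about 35% in these data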;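 further: 0% = median DMSO wells and 100% = median Neomycin B control wells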
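Assay system: labelled RRE RNA duplex and labelled Rev peptide / Medium: HEPES pH 7.5 salt buffer with EDTA / Reagent: labelled Rev peptide / Schedule: 5 + 15 min at 25 °C / Signal: FRET, excitation 480 nm, emission 540 nm donor and 671 nm acceptor / Benchmarks: DMSO and neomycin B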
PostGolgi ctrl – inhibits growth of the yeast control strain. efflux-deficient yeast background strain, growth absorbance A615, 16 h. inhibition, % at 10 µM. actives 5% (n = 98,000)
Plk1 PBD FP – Plk1 (human) PBD binding inhibition; Plk1 PBD phosphopeptide binding, fluorescence polarization; inhibition, %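 (tested at about 20 µM)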; actives 0.13% (n = 97,000); P53350; in the data active means inhibition above about 34%, passing the limit was not always enough
PostGolgi yeast – growth inhibition of a yeast mutant, post-Golgi transport screen | post-Golgi transport phenotypic cell assay | inhibition, % at 10 µM | actives 0.9% (n = 98,000);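 further: yeast cells grown in 1536-well plates; yeast grown about 18 h at 30C before absorbance read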
EphB4 antag – EphB4-ephrin-B2 interaction antagonism; EphB4 LBD / TNYL-RAW-Alexa532 peptide, fluorescence polarization; inhibition, % at 7 µM; actives 0.15% (n = 97,000); AID 720;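 active means inhibition above the screen-wide mean inhibition plus 3 SD, cut at about 15% in these data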;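 further: 0% = DMSO wells and 100% = excess unlabeled TNYL-RAW peptide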
PLK1 inh – inhibitors of human PLK1 kinase; P53350; recombinant PLK1 kinase, TR-FRET peptide phosphorylation; inhibition, % at 10 µM; actives 0.53% (n = 97,000); AID 619;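 active means inhibition of 50% or more in the single-concentration screen; inactive means inhibition below 50%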;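 further: 0% = DMSO max control and 100% = H-89 dihydrochloride min control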
Starred values were filed as active, the others as inactive; x = not tested or not shown; [ ] = remark or other dose. Unless noted, no stated cut-off is given here; in the data, active means inhibition above about 30%; inactive means the rest.

SMILES | HIV Rev-RRE inh | PostGolgi ctrl | Plk1 PBD FP | PostGolgi yeast | EphB4 antag | PLK1 inh
COC(=O)C1=C(C)N(C)C(C)=C(C(=O)OC)C1c1ccc(F)c(Br)c1 | 6 | 53* | 0 | 9 | -5 | -1
Cc1ccc(NC2=NC(=S)N(CC#N)C23CCCCC3)cc1 | 1 | x | 4 | x | -13 | -10
O=C(CSc1nc2cc3ccccc3cc2[nH]1)Nc1ccc(F)cc1 | 10 | 55* | 5 | 2 | -5 | -7
COc1cc(C(=O)N[C@H](C(=O)NC2CCCCCC2)C(C)C)cc(OC)c1OC | 7 | -5 | -1 | -10 | 11 | -7
O=C(NC12CC3CC(CC(C3)C1)C2)C12CC3CC(C1)CC(n1cnc(Cl)n1)(C3)C2 | 12 | 45* | 5 | -5 | 2 | -5
CC(=O)c1cccc(NC(=O)c2ccco2)c1 | 5 | 7 | 16 | -1 | -1 | 10
COc1ccc(S(=O)(=O)Cc2ccc(C(=O)N3CCN(c4cccc(C)c4C)CC3)o2)cc1 | x | 35* | x | 1 | x | x
Cc1sc2nc(C3CC3)nc(SCC(=O)N3CC(=O)Nc4ccccc43)c2c1C | -1 | 17 | 2 | 5 | -6 | -5
COc1ccc(OC)c(-c2nc3c(C)n[nH]c(=O)c3[nH]2)c1 | 5 | 5 | -5 | 0 | -4 | -7
CC(C)(C)C(=O)[C@@H]1[C@@H]2C(=O)N(Cc3ccccc3)C(=O)[C@@H]2[C@H]2c3ccccc3C=CN12 | 19 | 13 | 18 | 11 | 6 | -4
Cc1ccc(-c2nnc(-c3ccccc3)c(N3CCOCC3)n2)cc1 | 5 | 21 | -43 | 13 | 0 | -14
Cc1ccc(CN2C(=O)CCC2C(=O)NCc2cccnc2)cc1 (centres undefined) | 6 | 24 | -1 | -17 | -1 | -16
CCCCCc1c(C)nc(NCc2ccccc2)[nH]c1=O | x | 39* | x | 11 | x | x
Cc1cc(C)c(C)c(S(=O)(=O)N2C(=S)NC(=O)C2C(C)C)c1C (centres undefined) | 3 | 44* | -16 | 8 | 2 | -11
CCC(=O)NC(Nc1ncc(C)s1)(C(=O)OC)C(F)(F)F (centres undefined) | 1 | x | 24 | x | -2 | -15
O=[N+]([O-])c1ccc(N2CCN(c3ccc(Cl)nn3)CC2)cc1NC1CC1 | 2 | x | -7 | x | -8 | -5
Clc1ccc(-c2cn3cccnc3n2)cc1Cl | 39* | -3 | -27 | 18 | -1 | -9
N#Cc1ccc(CSc2nnc(-c3ccccn3)n2-c2ccccc2)cc1 | 11 | 7 | -6 | 1 | 13 | 7
Cc1cccc2sc(NC(=O)C3c4ccccc4Oc4ccccc43)nc12 | 6 | 58* | -14 | 53* | -2 | -12
CCc1nc(N2CCCC(C)C2)c2oc3ccccc3c2n1 (centres undefined) | 14 | 47* | 0 | 10 | 0 | -9
COc1ccc(/C=C/C(=O)Nc2c(C)nn(C)c2C)cc1COc1ccc(Cl)cc1Br | 1 | x | 7 | x | -2 | -6
Cc1ccc(S(=O)(=O)CCC(=O)NCc2ccco2)cc1 | 7 | 8 | -19 | -12 | 4 | -1
Cc1ccc(C(=O)Nc2ccc(S(=O)(=O)N3CCc4ccccc43)cc2)o1 | 14 | 24 | 17 | 7 | 1 | -7
COc1cccc(Oc2cn[nH]c2-c2ccc(OC)cc2O)c1 | 7 | 92* | -8 | 94* | -6 | -5
Cn1c(NC(=O)c2ccccc2)c(-c2cccs2)c(=O)c2ccccc21 | 13 | 25 | -7 | 0 | 5 | 10
O=C(Nc1ccn(-c2ccccc2)n1)c1ccc(S(=O)(=O)N2CCCCCC2)cc1 | 5 | 31* | 8 | -8 | 0 | -8
O=C1c2ccccc2C(Nc2ccc3c(c2)OCCO3)N1c1ccc(Cl)cn1 (centres undefined) | 0 | 35* | -11 | 1 | -6 | -13
Cc1c(C(=O)N2CCN(S(C)(=O)=O)CC2)oc2ccccc12 | 3 | 34* | -7 | -8 | -5 | -8
